These results are taken from ChEMBL document CHEMBL3351723, “New derivatives of lupane triterpenoids disturb breast cancer mitochondria and induce cell death” (Bioorg Med Chem, 2014).

Calls of active or inactive are those of the source. No cut-off for these calls is given here.

A short description of data set [1]: Cytotoxicity against human MCF12A cells at 0.125 to 2 ug/ml after 1 to 5 days by sulforhodamine B assay. The class given is cell-based. Particulars: mcf-12a. The procedure, abridged:
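Non-tumor cells seeded at 2×10^4 cells/ml and treated 24 h after seeding, in high-glucose DMEM with pyruvate, 10% FBS and penicillin-streptomycin, 37°C, 5% CO2. Compound exposure 0.125–2 μg/ml for 1, 3 and 5 days, with vehicle controls. Cells fixed and stained with sulforhodamine B for total cell mass. Data given as % of untreated control at each time point; five independent experiments.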
Background: Sulforhodamine B stains cellular protein and so reports cell mass.

A short description of data set [2]: Cell cycle arrest against human Hs578T cells assessed as increase in cells at G0/G1 phase at 0.5 ug/ml after 24 to 48 hrs by propidium iodide staining based flow cytometry. Format: functional. Particulars: Hs-578T. Summed up: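 Log-phase Hs578T cells exposed 24 and 48 h to 0.5 μg/ml. Adherent plus floating cells fixed in cold 70% ethanol, kept overnight at -20°C, washed into PBS-T (132 mM NaCl, 4 mM KCl, 1.2 mM NaH2PO4, 0.1% Tween). Treated with 20 μg/ml RNase for 45 min at 37°C, then propidium iodide for 30 min at 37°C. Phase percentages read by flow cytometry. Mean ± SEM, 5 experiments.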

Data set [3] concerns Hs-578T. Nature of the data set: Induction of apoptosis in human Hs578T cells assessed as increase in caspase 3 like activity at 1 ug/ml after 24 hrs. The class given is functional, cell-based.
Data set [4] relates to Hs-578T. Put plainly: Induction of apoptosis in human Hs578T cells assessed as increase in p53 protein at 1 ug/ml after 24 hrs by Western blot analysis. Format: functional, cell-based. The procedure, abridged:
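About 1.0×10^6 attached and floating HS578T cells, treated 24 h at 1 μg/ml, were lysed in HEPES/sucrose buffer with DTT, PMSF and protease inhibitors. Extracts were stored at -80°C, then p53 and cyclophilin D were semi-quantified by Western blot. Six experiments, mean ± SEM.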
(In general: In western blotting, separated proteins are transferred to a membrane and probed.)

Data set [5] concerns Hs-578T. Nature of the data set: Effect on Bax protein level in human Hs578T cells at 1 ug/ml after 24 hrs by Western blot analysis. The class given is functional, cell-based.
The test system of data set [6] is Hs-578T. Put plainly: Effect on Bcl2 protein level in human Hs578T cells at 1 ug/ml after 24 hrs by Western blot analysis. The class given is functional, cell-based.
Data set [7] can be described thus: Induction of apoptosis in human Hs578T cells assessed as distribution of mitochondrial polarization and morphology at 0.25 ug/ml after 6 hrs by confocal microscopy. The class given is functional, cell-based. The note with it: Hs-578T. Summed up: (§1)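 Cells were seeded on glass coverslips and left to attach for 24 h. They were then exposed to vehicle or 0.25 μg/ml compound for 6 h. For the last 30 min they were loaded with 100 nM TMRM in saline buffer with 15 mM glucose, and the probe was kept present during imaging. Mitochondrial polarization and morphology were imaged by fluorescence microscopy, and the TMRM fluorescence standard deviation was quantified. Four independent preparations, mean ± SEM.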

A short description of data set [8]: Induction of apoptosis in human Hs578Bst cells assessed as distribution of mitochondrial polarization and morphology at 0.25 ug/ml after 6 hrs by confocal microscopy. Format: functional, cell-based. Summed up: as §1
The test system of the next data set is MDA-MB-231. Nature of the data set: Cytotoxicity against human MDA-MB-231 cells assessed as reduction in cell number in glucose-free, galactose/glutamine medium after 3 to 5 days. The class given is functional, cell-based. The procedure, abridged: (§2)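 Cells grown in glucose-free DMEM with galactose (1.8 g/L), L-glutamine (0.584 g/L), pyruvate and 10% FBS, forcing ATP from oxidative phosphorylation. Exposed to a dose range for 1, 3 and 5 days. Cell number read by sulforhodamine B and expressed as % of control. Mean ± SEM, 5 experiments.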

The subject of the next data set is MCF7. Nature of the data set: Cytotoxicity against human MCF7 cells assessed as reduction in cell number in glucose-free, galactose/glutamine medium after 3 to 5 days. The class given is functional, cell-based. Summed up:
as §2

Data set [9] is described as follows: Induction of mitochondrial permeability transition pore in Wistar Han rat liver mitochondria assessed as mitochondrial swelling by spectrophotometry. Format: functional. The procedure, abridged:
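Isolated rat liver mitochondria were energized with succinate plus rotenone and pre-incubated with compound at 0.07–1.33 µg/mg protein. MPT was then triggered by one Ca2+ pulse of 40 nmol/mg protein. Swelling was followed as pseudo-absorbance at 540 nm, and amplitude is basal minus the reading 600 s after Ca2+. Cyclosporin A at 1 µM was the reference, with 6 preparations.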

Data set [10] concerns Liver microsome. Nature of the data set: Induction of mitochondrial function disruption in Wistar Han rat liver mitochondria energized with succinate assessed as State-3 level per mg of protein measured at 0.067 ug/mg of protein (reference value: 130.8 +/- 24.1 nmol/mg protein/min). Format: functional.
The test system of data set [11] is Liver microsome. Put plainly: Induction of mitochondrial function disruption in Wistar Han rat liver mitochondria energized with succinate assessed as State-3 level per mg of protein measured at 0.333 ug/mg of protein (reference value: 130.8 +/- 24.1 nmol/mg protein/min). The class given is functional.
Data set [12] has as its system Liver microsome. Nature of the data set: Induction of mitochondrial function disruption in Wistar Han rat liver mitochondria energized with succinate assessed as State-3 level per mg of protein measured at 0.667 ug/mg of protein (reference value: 130.8 +/- 24.1 nmol/mg protein/min). Format: functional.
In data set [13] the test system is Liver microsome. Nature of the data set: Induction of mitochondrial function disruption in Wistar Han rat liver mitochondria energized with succinate assessed as State-3 level per mg of protein measured at 1.333 ug/mg of protein (reference value: 130.8 +/- 24.1 nmol/mg protein/min). Format: functional.
Data set [14] deals with Liver microsome. Nature of the data set: Induction of mitochondrial function disruption in Wistar Han rat liver mitochondria energized with succinate assessed as State-4 level per mg of protein measured at 0.133 ug/mg of protein (reference value: 33.5 +/- 7.5 nmol/mg protein/min). The class given is functional.
Data set [15] has as its system Liver microsome. Put plainly: Induction of mitochondrial function disruption in Wistar Han rat liver mitochondria energized with succinate assessed as State-4 level per mg of protein measured at 1.333 ug/mg of protein (reference value: 33.5 +/- 7.5 nmol/mg protein/min). Format: functional.
Data set [16] relates to Liver microsome. Nature of the data set: Induction of mitochondrial function disruption in Wistar Han rat liver mitochondria energized with succinate assessed as adenosine diphosphate/O ratio measured at 0.067 ug/mg of protein (reference value: 2.3 +/- 0.2 no_unit). Format: functional.
The subject of data set [17] is Liver microsome. Nature of the data set: Induction of mitochondrial function disruption in Wistar Han rat liver mitochondria energized with succinate assessed as adenosine diphosphate/O ratio measured at 0.333 ug/mg of protein (reference value: 2.3 +/- 0.2 no_unit). The class given is functional.
Data set [18] can be described thus: Induction of mitochondrial function disruption in Wistar Han rat liver mitochondria energized with succinate assessed as adenosine diphosphate/O ratio measured at 0.667 ug/mg of protein (reference value: 2.3 +/- 0.2 no_unit). Format: functional.
Data set [19] concerns Liver microsome. Put plainly: Induction of mitochondrial function disruption in Wistar Han rat liver mitochondria energized with succinate assessed as respiratory control ratio measured at 0.333 ug/mg of protein (reference value: 4.1 +/- 0.5 no_unit). Format: functional.
The subject of data set [20] is Liver microsome. Put plainly: Induction of mitochondrial function disruption in Wistar Han rat liver mitochondria energized with succinate assessed as respiratory control ratio measured at 0.667 ug/mg of protein (reference value: 4.1 +/- 0.5 no_unit). The class given is functional.
The subject of data set [21] is Liver microsome. Nature of the data set: Induction of mitochondrial function disruption in Wistar Han rat liver mitochondria energized with succinate assessed as respiratory control ratio measured at 1.333 ug/mg of protein (reference value: 4.1 +/- 0.5 no_unit). Format: functional.
The subject of data set [22] is Hs-578T. Put plainly: Cytotoxicity against human Hs578T cells at 0.125 to 2 ug/ml incubated for 6 hrs folowed by drug wash out and fresh medium addition and measured 5 days after wash out. Format: functional, cell-based.

With `C=C(C)[C@@H]1CC[C@]2(COC(=O)C[N+](C)(C)C(C)C)CC[C@]3(C)[C@H](CC[C@@H]4[C@@]5(C)CC[C@H](OC(=O)C[N+](C)(C)C(C)C)C(C)(C)[C@@H]5CC[C@]43C)[C@@H]12.[Cl-].[Cl-]`, the Activity entry in data set [1] is “Non-toxic”; in data set [9] it was “Dose-dependent effect”; with Liver microsome [10], 117 nmol/min; in the data set on Liver microsome [11], 121 nmol/min; with Liver microsome [12] it was 116 nmol/min; in the data set with Liver microsome [13], 107 nmol/min. The Activity in the data set with Liver microsome [14] came to 28.6 nmol/min; in the data set with Liver microsome [15], 28.7 nmol/min. Further, the outcome (in data set [2]; in the data set with Hs-578T [3]; with Hs-578T [4]; in data set [7]; in data set [8]) was Active. In addition, the outcome in the data set on Hs-578T [5] and in the data set on Hs-578T [6] was inactive. Besides, the “Cytotoxicity (active/inactive call)” value in the data set with MDA-MB-231 is “Active”. Further, the inhibition result in the data set on MCF7 and with Hs-578T [22] was “Active” each time. Moreover, the Ratio with Liver microsome [16] was found to be 3; in the data set with Liver microsome [17], 2.9; in data set [18] it was 2.6; with Liver microsome [19] it was 4.2; with Liver microsome [20] it was 4.3; with Liver microsome [21], 4.2.

Regarding `C=C(C)[C@@H]1CC[C@]2(COC(=O)C(CC)[n+]3ccc(N(C)C)cc3)CC[C@]3(C)[C@H](CC[C@@H]4[C@@]5(C)CC[C@H](OC(=O)C(CC)[n+]6ccc(N(C)C)cc6)C(C)(C)[C@@H]5CC[C@]43C)[C@@H]12` (stereo partly drawn), the outcome (in [2]; with Hs-578T [3]; with Hs-578T [4]; in data set [7]; in data set [8]) was Active. Moreover, the outcome in the data set with Hs-578T [5] and in the data set on Hs-578T [6] was inactive. For the same molecule, the “Cytotoxicity (active/inactive call)” value with MDA-MB-231 was “Active”. Further, the inhibition result in the data set with MCF7 is “Active”. Moreover, the Activity entry in data set [9] was “Dose-dependent effect”; with Liver microsome [10] it was 130 nmol/min; in the data set on Liver microsome [11] it was 132 nmol/min; in the data set on Liver microsome [12], 125 nmol/min; in the data set on Liver microsome [13] it was 119 nmol/min; in the data set with Liver microsome [14], 23.7 nmol/min. In the data set on Liver microsome [15], the Activity amounted to 21.5 nmol/min. Further, the Ratio with Liver microsome [16] is 1.6; in the data set on Liver microsome [17] it was 1.6; in [18] it was 1.6; in the data set with Liver microsome [19], 3.2; in the data set on Liver microsome [20], 3.1; in the data set on Liver microsome [21], 3.2.

As to `C=C(C)[C@@H]1CC[C@]2(COC(=O)CC[n+]3ccc(N(C)C)cc3)CC[C@]3(C)[C@H](CC[C@@H]4[C@@]5(C)CC[C@H](OC(=O)CC[n+]6ccc(N(C)C)cc6)C(C)(C)[C@@H]5CC[C@]43C)[C@@H]12.[Cl-].[Cl-]`, the Activity result was “Toxic” in data set [1]; 127 nmol/min in the data set with Liver microsome [10]; 121 nmol/min in the data set with Liver microsome [11]; 116 nmol/min in the data set on Liver microsome [12]; 112 nmol/min with Liver microsome [13]; 25.3 nmol/min in the data set with Liver microsome [14]. Also, the Activity in the data set on Liver microsome [15] worked out at 25.7 nmol/min. The outcome (in data set [2]; in the data set on Hs-578T [3]; in the data set on Hs-578T [4]) was Active. For the same molecule, the outcome (with Hs-578T [5]; in the data set with Hs-578T [6]; in data set [8]; in data set [9]) was inactive. Also, the “Cytotoxicity (active/inactive call)” value in the data set on MDA-MB-231 was “Active”. Besides, the inhibition result with MCF7 and in the data set on Hs-578T [22] was “Active” throughout. The Ratio was 1.8 with Liver microsome [16]; 1.8 in the data set with Liver microsome [17]; 1.6 in data set [18]; 4.1 with Liver microsome [19]; 4.6 in the data set on Liver microsome [20]; 4.3 in the data set with Liver microsome [21].

With `C=C(C)[C@@H]1CC[C@]2(COC(=O)C[n+]3ccc(N(C)C)cc3)CC[C@]3(C)[C@H](CC[C@@H]4[C@@]5(C)CC[C@H](OC(=O)C[n+]6ccc(N(C)C)cc6)C(C)(C)[C@@H]5CC[C@]43C)[C@@H]12.[Cl-].[Cl-]`, the Activity result in data set [1] is “Toxic”; in [9], “Dose-dependent effect”; with Liver microsome [10], 132 nmol/min; in the data set on Liver microsome [11] it was 136 nmol/min; in the data set with Liver microsome [12], 141 nmol/min; with Liver microsome [13] it was 131 nmol/min. Besides, the figures for the Activity with Liver microsome [14] and with Liver microsome [15] were 34.5 nmol/min and 34.8 nmol/min, respectively. In addition, the result (in data set [2]; in the data set with Hs-578T [3]; in the data set on Hs-578T [4]; in [7]; in [8]) was Active. The outcome with Hs-578T [5] and in the data set on Hs-578T [6] was inactive. Besides, in the data set on MDA-MB-231, the “Cytotoxicity (active/inactive call)” value is “Active”. The inhibition entry in the data set with MCF7 and in the data set on Hs-578T [22] was “Active” throughout. Moreover, the Ratio in the data set with Liver microsome [16] was 2.4; with Liver microsome [17], 2.2; in data set [18], 2.2; in the data set on Liver microsome [19], 4.4; in the data set on Liver microsome [20], 4.4; in the data set with Liver microsome [21], 4.
